Measured values taken from ChEMBL document CHEMBL1124462, “Synthesis, DNA binding, and biological evaluation of synthetic precursors and novel analogues of netropsin” (J Med Chem, 1989).
≈ marks a conversion by molar mass, not a printed value.

How the values were obtained:
[1] = system: HeLa; experiment: Minimum inhibitory concentration required to reduce Coxsackie virus B4 induced cytopathogenicity by 50% in HeLa cells; assay type: functional; settings: Homo sapiens
Procedure, shortened: (§1)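 Cell cultures (PRK, HeLa or Vero B) are infected at 100 × CCID50. Cytopathogenicity is recorded once it reaches completion in the untreated virus-infected controls. The minimum inhibitory concentration is given in μg/mL.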

[2] = system: Vero; experiment: Minimum inhibitory concentration required to reduce Coxsackie virus B4 induced cytopathogenicity by 50% in african green monkey (VeroB) cells; assay type: functional, Coxsackievirus B4; settings: Chlorocebus sabaeus; procedure, shortened: as §1
[3] = system: HeLa; experiment: Minimum cytotoxic concentration required to cause a microscopically detectable alteration of normal cell morphology and show antiviral activity in HeLa cells; assay type: functional; settings: Homo sapiens
Procedure, shortened: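 HeLa cell cultures exposed to compound for the same duration as the antiviral assay, then examined microscopically. The minimum cytotoxic concentration is the lowest level causing detectable alteration of normal cell morphology. Values are in μg/mL.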

[4] = system: Nucleic Acid; experiment: Association constant against the polynucleotide poly (dA-dT).; assay type: nucleic-acid assay
Procedure, shortened: (§2)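 Competition with ethidium bromide binding at 25 °C in 0.01 M cacodylate buffer, pH 7.0, with 1.26 μM ethidium bromide and 1 μM polynucleotide. Bound ethidium is estimated from its fluorescence increase (V = 34 for poly(dA-dT), 25 for poly(dG-dC)). IC50 for 50% ethidium displacement comes from a fitted competition sigmoid. Kapp is calculated from IC50 assuming a binding size of four base pairs.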

[5] = Dose required to inhibit Human T-Lymphoblast (Molt/4F) cell proliferation by 50%; assay type: functional; settings: read-out: CD50 (the source's name)
[6] = system: Mammalian orthoreovirus 1; experiment: Minimum inhibitory concentration required to reduce reovirus-1 induced cytopathogenicity by 50% in african green monkey (VeroB)cells; assay type: functional; procedure, shortened: as §1
[7] = system: Vero; experiment: Minimum cytotoxic concentration required to cause a microscopically detectable alteration of normal cell morphology and show antiviral activity in african green monkey (Vero B) cells; assay type: functional; settings: Chlorocebus sabaeus
[8] = system: Semliki Forest virus; experiment: Minimum inhibitory concentration required to reduce semliki forest virus induced cytopathogenicity by 50% in african green monkey (VeroB) cells; assay type: functional; procedure, shortened: as §1
[9] = organism: Oryctolagus cuniculus; experiment: Minimum cytotoxic concentration required to cause a microscopically detectable alteration of normal cell morphology and show antiviral activity in primary rabbit kidney (PRK) cells; assay type: functional
[10] = system: Nucleic Acid; experiment: Ratio of association constant of poly (dA-dT) and poly (dG-dC); assay type: nucleic-acid assay
Procedure, shortened: (§3)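 Kapp for poly(dA-dT) and for poly(dG-dC) is each determined by ethidium bromide competition in 0.01 M cacodylate, pH 7.0, 25 °C, with 1.26 μM ethidium and 1 μM polynucleotide. IC50 comes from a fitted competition sigmoid and is converted to Kapp assuming a four-base-pair binding size. The ratio is taken between the two polynucleotides.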

[11] = system: Vero; experiment: Minimum inhibitory concentration required to reduce parainfluenza virus-3 induced cytopathogenicity by 50% in african green monkey (VeroB) cells; assay type: functional, Human respirovirus 3; settings: Chlorocebus sabaeus; procedure, shortened: as §1
[12] = Minimum inhibitory concentration required to reduce herpes simplex virus-2 (G)induced cytopathogenicity by 50% in primary rabbit kidney cells (PRK); assay type: functional; settings: Oryctolagus cuniculus
[13] = system: Raji; experiment: Dose required to inhibit Human B-Lymphoblast (Raji) cell proliferation by 50%; assay type: functional; settings: read-out: CD50 (the source's name)
[14] = system: Sindbis virus; experiment: Minimum inhibitory concentration required to reduce Sindbis virus induced cytopathogenicity by 50% in african green monkey (VeroB) cells; assay type: functional; procedure, shortened: as §1
[15] = system: L1210; experiment: Dose required to inhibit Murine leukemia (L1210) cell proliferation by 50%; assay type: functional; settings: Mus musculus, read-out: CD50 (the source's name)
[16] = system: Nucleic Acid; experiment: Association constant against polynucleotide poly (dG-dC); assay type: nucleic-acid assay; procedure, shortened: as §2
[17] = Minimum inhibitory concentration required to reduce herpes simplex virus-1 (KOS)induced cytopathogenicity by 50% in primary rabbit kidney cells (PRK); assay type: functional; settings: Oryctolagus cuniculus
[18] = Dose required to inhibit Murine mammary carcinoma (FM3A) cell proliferation by 50%; assay type: functional; settings: Mus musculus, read-out: CD50 (the source's name)
[19] = system: HeLa; experiment: Minimum inhibitory concentration required to reduce polio virus -1 induced cytopathogenicity by 50% in HeLa cells; assay type: functional; settings: Homo sapiens
[20] = (§4) Minimum inhibitory concentration required to reduce vesicular stomatitis virus induced cytopathogenicity by 50% in primary rabbit kidney cells (PRK); assay type: functional; settings: Oryctolagus cuniculus
[21] = system: HeLa; experiment: Minimum inhibitory concentration required to reduce vesicular stomatitis virus induced cytopathogenicity by 50% in HeLa cells; assay type: functional; settings: Homo sapiens
[22] = system: Nucleic Acid; experiment: Association constant against the polynucleotide poly(dA-dT); assay type: nucleic-acid assay; procedure, shortened: as §2
[23] = system: Vesicular stomatitis virus; experiment: as §4; assay type: functional
[24] = system: Human alphaherpesvirus 2; experiment: Minimum inhibitory concentration required to reduce herpes simplex virus-2(G) induced cytopathogenicity by 50% in primary rabbit kidney cells (PRK); assay type: functional; procedure, shortened: as §1
[25] = system: Human alphaherpesvirus 1; experiment: Minimum inhibitory concentration required to reduce herpes simplex virus-1 (KOS) induced cytopathogenicity by 50% in primary rabbit kidney cells(PRK); assay type: functional; procedure, shortened: as §1
[26] = system: FM3A; experiment: In vitro inhibition of FM3A (murine mammary carcinoma) cell proliferation.; assay type: functional; settings: Mus musculus, read-out: CD50 (the source's name)
[27] = system: Nucleic Acid; experiment: Ratio of association constant of poly(dA-dT) and poly(dG-dC); assay type: nucleic-acid assay; procedure, shortened: as §3
[28] = system: Raji; experiment: Inhibition of Human B-Lymphoblast Raji cell proliferation; assay type: functional; settings: read-out: CD50 (the source's name)

Cn1cc(NC(=O)c2cc(NC(=O)CNC(=N)N)cn2C)cc1C(=O)NCCCNCCCCN
MIC [1]: > 200 µg/mL | MIC [2]: > 200 µg/mL | MCC [3]: > 200 µg/mL | K app [4]: 2e+07 M⁻¹ | CC50 [5]: > 200 µg/mL | MIC [6]: > 100 µg/mL | MCC [7]: ≥ 200 µg/mL | MIC [8]: > 200 µg/mL | MCC [9]: >=400 ug ml-1 | Ratio [10]: 2.63 | MIC [11]: > 200 µg/mL | MIC [12]: > 200 µg/mL | CC50 [13]: > 200 µg/mL | MIC [14]: > 200 µg/mL | CC50 [15]: > 200 µg/mL | K app [16]: 7.6e+06 M⁻¹ | MIC [17]: > 200 µg/mL | CC50 [18]: > 200 µg/mL

NC(=O)c1ncn([C@@H]2O[C@H](CO)[C@@H](O)[C@H]2O)n1 [RIBAVIRIN]
MIC [1]: 70 µg/mL (≈ 287 µM) | MIC [2]: 70 µg/mL (≈ 287 µM) | MIC [19]: 70 µg/mL (≈ 287 µM) | MIC [20]: > 400 µg/mL | MCC [3]: > 200 µg/mL | MIC [21]: 20 µg/mL (≈ 81.9 µM) | MIC [6]: 20 µg/mL (≈ 81.9 µM) | MCC [7]: > 400 µg/mL | MIC [8]: 150 µg/mL (≈ 614 µM) | MCC [9]: >400 µg/mL | MIC [11]: 20 µg/mL (≈ 81.9 µM) | MIC [12]: > 400 µg/mL | MIC [14]: 70 µg/mL (≈ 287 µM) | MIC [17]: > 400 µg/mL

Cn1cc(NC(=O)c2cc(NC(=O)CNC(=N)N)cn2C)cc1C(=O)NCCC(=N)N [NETROPSIN]
MIC [1]: > 100 µg/mL | MIC [2]: > 400 µg/mL | MIC [19]: > 100 µg/mL | MIC [20]: > 400 µg/mL | MCC [3]: > 100 µg/mL | K app [4]: 7.3e+08 M⁻¹ | MIC [21]: > 100 µg/mL | CC50 [5]: > 100 µg/mL | MIC [6]: > 400 µg/mL | MCC [7]: > 400 µg/mL | MIC [8]: > 400 µg/mL | MCC [9]: >400 µg/mL | Ratio [10]: 23500 | MIC [11]: > 400 µg/mL | MIC [12]: > 400 µg/mL | CC50 [13]: 139 µg/mL (≈ 323 µM) | MIC [14]: > 400 µg/mL | CC50 [15]: 295 µg/mL (≈ 685 µM) | K app [16]: 31000 M⁻¹ | MIC [17]: > 400 µg/mL | CC50 [18]: 321 µg/mL (≈ 746 µM)

Cn1cc([N+](=O)[O-])cc1C(=O)NCCCNCCCCN
MIC [1]: > 400 µg/mL | MIC [2]: > 200 µg/mL | K app [22]: 1e+06 M⁻¹ | MIC [23]: > 400 µg/mL | MCC [3]: > 400 µg/mL | CC50 [5]: > 200 µg/mL | MIC [6]: > 100 µg/mL | MCC [7]: > 400 µg/mL | MIC [8]: > 400 µg/mL | MIC [24]: > 200 µg/mL | MCC [9]: >400 µg/mL | MIC [25]: > 200 µg/mL | MIC [11]: > 200 µg/mL | CC50 [26]: > 200 µg/mL | CC50 [13]: > 200 µg/mL | MIC [14]: > 400 µg/mL | CC50 [15]: > 200 µg/mL | K app [16]: 420000 M⁻¹ | Ratio [27]: 2.38

C[C@H](NC(=O)c1cc(NC(=O)c2cc([N+](=O)[O-])cn2C)cn1C)C(=O)N[C@@H](C)C(=O)N[C@@H](C)C(=O)OC(C)(C)C
MIC [1]: > 200 µg/mL | MIC [2]: > 200 µg/mL | MIC [19]: > 400 µg/mL | K app [22]: < 100 M⁻¹ | MIC [23]: > 100 µg/mL | MCC [3]: > 400 µg/mL | CC50 [5]: > 100 µg/mL | MIC [6]: > 200 µg/mL | MCC [7]: > 400 µg/mL | MIC [8]: > 200 µg/mL | MIC [24]: > 200 µg/mL | MCC [9]: >400 µg/mL | MIC [25]: > 100 µg/mL | MIC [11]: > 400 µg/mL | CC50 [26]: > 100 µg/mL | CC50 [13]: > 100 µg/mL | MIC [14]: > 200 µg/mL | CC50 [15]: > 100 µg/mL | K app [16]: 750 M⁻¹ | Ratio [27]: < 0.13

Cn1cc(NC(=O)c2cc([N+](=O)[O-])cn2C)cc1C(=O)NCCC#N
MIC [1]: > 10 µg/mL | MIC [2]: > 10 µg/mL | K app [22]: < 100 M⁻¹ | MIC [23]: > 10 µg/mL | MCC [3]: > 40 µg/mL | CC50 [5]: > 100 µg/mL | MIC [6]: > 10 µg/mL | MCC [7]: > 40 µg/mL | MIC [8]: > 10 µg/mL | MIC [24]: > 10 µg/mL | MCC [9]: >40 µg/mL | MIC [25]: > 10 µg/mL | MIC [11]: > 10 µg/mL | MIC [14]: > 10 µg/mL | CC50 [15]: > 100 µg/mL | K app [16]: < 100 M⁻¹ | CC50 [28]: > 100 µg/mL

Cn1c(C(=O)O)ccc1[N+](=O)[O-]
MIC [1]: 70 µg/mL (≈ 411 µM) | MIC [2]: > 100 µg/mL | MIC [19]: > 400 µg/mL | MIC [23]: > 400 µg/mL | MCC [3]: > 400 µg/mL | MIC [21]: > 200 µg/mL | CC50 [5]: > 50 µg/mL | MIC [6]: > 100 µg/mL | MCC [7]: > 400 µg/mL | MIC [8]: > 200 µg/mL | MIC [24]: > 400 µg/mL | MCC [9]: >400 µg/mL | MIC [25]: > 400 µg/mL | MIC [11]: > 200 µg/mL | CC50 [13]: > 50 µg/mL | MIC [14]: > 100 µg/mL | CC50 [15]: > 50 µg/mL
